In brackets after ≈: the same amount, converted by molar mass.

Holding throughout (assay type): functional
For one assay, the system named is Candida tropicalis. The assay can be described thus: Antifungal activity against Candida tropicalis after 7 days by micro-broth dilution method. The note with it: 168 h. The procedure, abridged:
(§1)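 Micro-broth dilution followed NCCLS methods, using an ATCC standard quality-control strain for C. parapsilosis and a clinical isolate for C. tropicalis. Compounds were dissolved in DMSO, serially diluted in growth medium and incubated at 35 C. MIC80 was the first well with about 80% growth reduction compared with the drug-free well.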

Another assay concerns Candida parapsilosis. The assay can be described thus: Antifungal activity against Candida parapsilosis ATCC 0306392 after 7 days by micro-broth dilution method. Conditions: Lodderomyces parapsilosis, ATCC 0306392, 168 h. The method, boiled down: as §1
On the technique in general: In broth dilution the organism is exposed to a series of concentrations in liquid medium.

Another assay relates to Aspergillus fumigatus. The assay can be described thus: Antifungal activity against Aspergillus fumigatus after 7 days by micro-broth dilution method. The note with it: 168 h. The procedure, abridged: (§2)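 Clinical isolates supplied by a hospital were tested by NCCLS broth microdilution. Compounds were dissolved in DMSO, serially diluted in growth medium, inoculated and incubated at 35 C. Growth was read at 7 days for filamentous fungi. MIC80 was taken as the first well with about 80% less growth than the drug-free well.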

A further assay has as its system Cryptococcus neoformans. The assay can be described thus: Antifungal activity against Cryptococcus neoformans ATCC BLS108 after 72 hrs by micro-broth dilution method. The method, boiled down:
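This ATCC standard quality-control strain was tested in every assay by NCCLS microdilution. Test agents were dissolved in DMSO and serially diluted in growth medium. Cultures were incubated at 35 C and read at 72 h. MIC80 was the first well with approximately 80% reduced growth relative to the drug-free well.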

The next assay concerns Fonsecaea compacta. The assay is described as follows: Antifungal activity against Fonsecaea compacta after 7 days by micro-broth dilution method. Conditions: 168 h. The procedure, abridged:
as §2

The test system of the next assay is Microsporum. The assay can be described thus: Antifungal activity against Microsporum gypseum after 7 days by micro-broth dilution method. The note with it: 168 h. The method, boiled down:
as §2

The test system of another assay is Candida albicans. The assay is described as follows: Antifungal activity against Candida albicans ATCC Y0109 after 24 hrs by micro-broth dilution method. The procedure, abridged:
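An ATCC standard quality-control strain was included in each run of an NCCLS micro-broth dilution assay. Compounds were dissolved in DMSO, serially diluted in growth medium and incubated at 35 C. Reading was at 24 h, and MIC80 was the first well showing roughly 80% growth reduction versus the drug-free control.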

Another assay relates to Trichophyton rubrum. The assay is described as follows: Antifungal activity against Trichophyton rubrum after 7 days by microbroth dilution method. The note with it: 168 h. The method, boiled down: as §2

For `COc1ccc(C(=O)Nc2ccc(N3CCN(CC(O)(Cn4cncn4)c4ccc(F)cc4F)CC3)c(F)c2)cc1OC` (stereo not drawn), the MIC80 (commonly the lowest concentration that inhibits either 80% of growth or 80% of the strains tested, depending on the study) stood at 0.0039 µg/mL (≈ 0.00654 µM) against Candida tropicalis; 0.0625 µg/mL (≈ 0.105 µM) in the assay with Candida parapsilosis; 1 µg/mL (≈ 1.68 µM) against Aspergillus fumigatus; 0.25 µg/mL (≈ 0.419 µM) against Cryptococcus neoformans; 0.25 µg/mL (≈ 0.419 µM) in the assay with Fonsecaea compacta; 0.25 µg/mL (≈ 0.419 µM) against Microsporum. Also, the values for the MIC80 against Candida albicans and against Trichophyton rubrum were 0.0625 µg/mL (≈ 0.105 µM) and 0.25 µg/mL (≈ 0.419 µM), respectively.

In the case of `CCCc1ccc(C(=O)Nc2ccc(N3CCN(CC(O)(Cn4cncn4)c4ccc(F)cc4F)CC3)c(F)c2)cc1` (stereo not drawn), the MIC80 came out at 1 µg/mL (≈ 1.73 µM) with Candida tropicalis; 0.0625 µg/mL (≈ 0.108 µM) in the assay with Candida parapsilosis; 4 µg/mL (≈ 6.91 µM) in the assay with Aspergillus fumigatus; 1 µg/mL (≈ 1.73 µM) against Cryptococcus neoformans; 0.25 µg/mL (≈ 0.432 µM) in the assay on Fonsecaea compacta; 0.25 µg/mL (≈ 0.432 µM) in the assay with Microsporum. Moreover, the MIC80 was 1 µg/mL (≈ 1.73 µM) in the assay with Candida albicans and 0.25 µg/mL (≈ 0.432 µM) against Trichophyton rubrum.

Consider `CC(C)c1ccc(C(=O)Nc2ccc(N3CCN(CC(O)(Cn4cncn4)c4ccc(F)cc4F)CC3)c(F)c2)cc1` (stereo not drawn), for which the MIC80 against Candida tropicalis was 0.25 µg/mL (≈ 0.432 µM); with Candida parapsilosis it was 0.25 µg/mL (≈ 0.432 µM); with Aspergillus fumigatus, 4 µg/mL (≈ 6.91 µM); against Cryptococcus neoformans it was 0.0625 µg/mL (≈ 0.108 µM); with Fonsecaea compacta, 0.25 µg/mL (≈ 0.432 µM); with Microsporum, 0.25 µg/mL (≈ 0.432 µM). Also, the MIC80 against Candida albicans amounted to 1 µg/mL (≈ 1.73 µM); in the assay with Trichophyton rubrum, 0.25 µg/mL (≈ 0.432 µM).

With `O=[N+]([O-])c1ccc(N2CCN(CC(O)(Cn3cncn3)c3ccc(F)cc3F)CC2)c(F)c1` (stereo not drawn), the MIC80 against Candida tropicalis worked out at 0.0152 µg/mL (≈ 0.0329 µM); against Candida parapsilosis, 0.0039 µg/mL (≈ 0.00843 µM); in the assay on Aspergillus fumigatus it was 1 µg/mL (≈ 2.16 µM); against Cryptococcus neoformans it was 0.0152 µg/mL (≈ 0.0329 µM); against Fonsecaea compacta it was 0.0625 µg/mL (≈ 0.135 µM); in the assay with Microsporum, 0.0152 µg/mL (≈ 0.0329 µM). The MIC80 in the assay with Candida albicans and against Trichophyton rubrum was 0.0152 µg/mL (≈ 0.0329 µM) in each case.

As to `CCCCc1ccc(C(=O)Nc2ccc(N3CCN(CC(O)(Cn4cncn4)c4ccc(F)cc4F)CC3)c(F)c2)cc1` (stereo not drawn), the MIC80 against Candida tropicalis worked out at 1 µg/mL (≈ 1.69 µM); with Candida parapsilosis, 1 µg/mL (≈ 1.69 µM); in the assay on Aspergillus fumigatus, 16 µg/mL (≈ 27 µM); against Cryptococcus neoformans it was 1 µg/mL (≈ 1.69 µM); in the assay on Fonsecaea compacta, 0.0625 µg/mL (≈ 0.105 µM); in the assay on Microsporum it was 0.0625 µg/mL (≈ 0.105 µM). Moreover, the MIC80 against Candida albicans and against Trichophyton rubrum was 1 µg/mL (≈ 1.69 µM) throughout.

`O=C(Nc1ccc(N2CCN(CC(O)(Cn3cncn3)c3ccc(F)cc3F)CC2)c(F)c1)c1cccc(Br)c1` (stereo not drawn): the MIC80 against Candida tropicalis was found to be 0.0625 µg/mL (≈ 0.102 µM); in the assay with Candida parapsilosis it was 0.0625 µg/mL (≈ 0.102 µM); in the assay with Aspergillus fumigatus, 4 µg/mL (≈ 6.5 µM); against Cryptococcus neoformans, 0.25 µg/mL (≈ 0.406 µM); in the assay with Fonsecaea compacta it was 0.25 µg/mL (≈ 0.406 µM); with Microsporum, 0.25 µg/mL (≈ 0.406 µM). For the same compound, the MIC80 against Candida albicans and against Trichophyton rubrum was 0.0625 µg/mL (≈ 0.102 µM) in each case.

Turning to `Cc1ccccc1C(=O)Nc1ccc(N2CCN(CC(O)(Cn3cncn3)c3ccc(F)cc3F)CC2)c(F)c1` (stereo not drawn), the MIC80 with Candida tropicalis was 0.0152 µg/mL (≈ 0.0276 µM); against Candida parapsilosis, 0.0152 µg/mL (≈ 0.0276 µM); in the assay on Aspergillus fumigatus it was 1 µg/mL (≈ 1.82 µM); in the assay on Cryptococcus neoformans it was 0.0625 µg/mL (≈ 0.114 µM); in the assay with Fonsecaea compacta, 0.25 µg/mL (≈ 0.454 µM); in the assay on Microsporum, 0.0152 µg/mL (≈ 0.0276 µM). Further, the MIC80 against Candida albicans and in the assay on Trichophyton rubrum was 0.0625 µg/mL (≈ 0.114 µM) in each case.

Consider `Cc1cccc(C(=O)Nc2ccc(N3CCN(CC(O)(Cn4cncn4)c4ccc(F)cc4F)CC3)c(F)c2)c1` (stereo not drawn), for which the MIC80 was 0.0152 µg/mL (≈ 0.0276 µM) in the assay on Candida tropicalis; 0.0152 µg/mL (≈ 0.0276 µM) in the assay with Candida parapsilosis; 1 µg/mL (≈ 1.82 µM) with Aspergillus fumigatus; 0.0625 µg/mL (≈ 0.114 µM) in the assay with Cryptococcus neoformans; 0.25 µg/mL (≈ 0.454 µM) with Fonsecaea compacta; 0.0152 µg/mL (≈ 0.0276 µM) in the assay with Microsporum. The MIC80 in the assay on Candida albicans and in the assay on Trichophyton rubrum was 0.0625 µg/mL (≈ 0.114 µM) in each case.

Consider `Cc1ccc(C(=O)Nc2ccc(N3CCN(CC(O)(Cn4cncn4)c4ccc(F)cc4F)CC3)c(F)c2)cc1` (stereo not drawn), for which the MIC80 against Candida tropicalis worked out at 0.0152 µg/mL (≈ 0.0276 µM); in the assay on Candida parapsilosis it was 0.0152 µg/mL (≈ 0.0276 µM); in the assay with Aspergillus fumigatus it was 1 µg/mL (≈ 1.82 µM); against Cryptococcus neoformans it was 0.0625 µg/mL (≈ 0.114 µM); in the assay with Fonsecaea compacta, 0.0625 µg/mL (≈ 0.114 µM); against Microsporum, 1 µg/mL (≈ 1.82 µM). Further, the MIC80 against Candida albicans and against Trichophyton rubrum was 0.0625 µg/mL (≈ 0.114 µM) in each case.

Regarding `Cc1ccc(C(=O)Nc2ccc(N3CCN(CC(O)(Cn4cncn4)c4ccc(F)cc4F)CC3)c(F)c2)c(C)c1` (stereo not drawn), the MIC80 in the assay on Candida tropicalis was determined as 0.0625 µg/mL (≈ 0.111 µM); in the assay on Candida parapsilosis it was 0.25 µg/mL (≈ 0.443 µM); in the assay with Aspergillus fumigatus, 1 µg/mL (≈ 1.77 µM); with Cryptococcus neoformans it was 0.0625 µg/mL (≈ 0.111 µM); with Fonsecaea compacta, 0.25 µg/mL (≈ 0.443 µM); in the assay with Microsporum, 0.0152 µg/mL (≈ 0.0269 µM). Besides, the MIC80 was determined as 0.25 µg/mL (≈ 0.443 µM) with Candida albicans and 0.0625 µg/mL (≈ 0.111 µM) against Trichophyton rubrum.

For the compound `COc1ccc(C(=O)Nc2ccc(N3CCN(CC(O)(Cn4cncn4)c4ccc(F)cc4F)CC3)c(F)c2)cc1` (stereo not drawn), the MIC80 turned out to be 0.0152 µg/mL (≈ 0.0268 µM) with Candida tropicalis; 0.0152 µg/mL (≈ 0.0268 µM) against Candida parapsilosis; 0.25 µg/mL (≈ 0.441 µM) in the assay with Aspergillus fumigatus; 0.0625 µg/mL (≈ 0.11 µM) with Cryptococcus neoformans; 0.25 µg/mL (≈ 0.441 µM) against Fonsecaea compacta; 0.25 µg/mL (≈ 0.441 µM) in the assay on Microsporum. In addition, the MIC80 came to 0.0152 µg/mL (≈ 0.0268 µM) with Candida albicans and 0.25 µg/mL (≈ 0.441 µM) in the assay on Trichophyton rubrum.
